Measurements collected from several papers.
Target: Dual specificity protein kinase CLK2 (CLK2, Homo sapiens, UniProt P49760)

COc1ncccc1-c1cnn2ccc(N3CCN(C(=O)OC(C)C)CC3)nc12 — remaining binding (binding; competition with immobilised ligand; 1 µM): 100%
COc1cc(Nc2ncc(F)c(Nc3ccc4c(n3)NC(=O)C(C)(C)O4)n2)cc(OC)c1OC — inhibition (binding; competition with immobilised ligand; 10 µM): 84%
Nc1ncc(-c2nc(N3CCOCC3)nc(N3CCOCC3)n2)c(C(F)F)n1 — remaining binding (binding; competition with immobilised ligand; 10 µM): 41%
Cn1cncc1[C@@](O)(COc1ccc(C#N)cc1-c1ccc(OC(F)(F)F)cc1)c1ccc(C#N)cc1 — remaining binding (cell-free assay; competition with immobilised ligand; 1 µM): 90%
O=c1[nH]c2ccccc2n1C1CCN(Cc2ccc(-c3[nH]c4cc5ncnc5cc4nc3-c3ccccc3)cc2)CC1 — remaining signal (cell-free assay; 0.5 µM): 114%
Cn1cc(-c2cc(F)cc(N3CCn4c(cc5c4CCCC5)C3=O)c2CO)cc(Nc2ccc(N3CCN(C4COC4)CC3)cn2)c1=O — inhibition (enzyme activity; inhibitor; 0.1 µM): 7%
C#Cc1n[nH]c2c(-c3cn([C@@H](C)c4ccccn4)c(=O)[nH]c3=O)cc(F)cc12 — inhibition (enzyme activity; inhibitor; 0.1 µM): 7.4%
Cn1cc(-c2cccc(N3CCc4c(sc5c4CC(C)(C)C5)C3=O)c2CO)cc(Nc2ccncn2)c1=O — inhibition (enzyme activity; inhibitor; 1 µM): 4%
CC(C)(C)c1cc(C=C(C#N)C#N)cc(Br)c1O — remaining activity (enzyme activity; inhibitor; 0.5 µM): 104%
N#CC1(c2ccccn2)CCN(Cc2cc(C(=O)O)c(=O)n3ccccc23)CC1 — remaining binding (cell-free assay; competition with immobilised ligand; 1 µM): 100%
Cc1nn(C)cc1-c1nc2c(N3CCN(Cc4ccc(Cl)cc4)CC3)c(Cl)cnc2[nH]1 — remaining binding (binding; competition with immobilised ligand; 1 µM): 77%
